ChEMBL document CHEMBL3045357, “DNA adducts as biomarkers for oxidative and genotoxic stress from pesticides in crop plants” (J Agric Food Chem, 2008)

Assays:
Format in all cases: organism-based
Details in all cases: in vivo, other, 336 h
Glycine max [1] = test: Genotoxicity in Glycine max (soybean) exposed to compound through spray 4 times over 2 weeks assessed as HX-dG adducts using [32P]labeling based autoradiography
In short: (§1)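 Plants (2–6 weeks grown), groups of 2–4, sprayed 4 times over 2 weeks with formulations diluted per label (chlorothalonil 1:256, carbaryl 1:64 in water); controls water-sprayed. DNA from 1 g leaf via DNeasy Maxi kit. 10 µg DNA digested with micrococcal nuclease/spleen phosphodiesterase (4 h, 37 °C), NP1-enriched (45 min, 37 °C), labelled with [γ-32P]ATP/T4 kinase (45 min, 37 °C).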

Glycine max [2] = test: Genotoxicity in Glycine max (soybean) exposed to compound through spray 4 times over 2 weeks assessed as relative adduct level A1 measured per 10^9 nucleotides using HX-dG internal standard using [32P]labeling based autoradiography relative to untreated control; in short: as §1
Glycine max [3] = test: Genotoxicity in Glycine max (soybean) exposed to compound through spray 4 times over 2 weeks assessed as relative adduct level A5 measured per 10^9 nucleotides using [32P]labeling based autoradiography relative to untreated control; in short: as §1
Glycine max [4] = test: Genotoxicity in Glycine max (soybean) exposed to compound through spray 4 times over 2 weeks assessed as relative adduct level A5 measured per 10^9 nucleotides using HX-dG internal standard using [32P]labeling based autoradiography relative to untreated control; in short: as §1
Glycine max [5] = test: Genotoxicity in Glycine max (soybean) exposed to compound through spray 4 times over 2 weeks assessed as HNE-dG adducts using [32P]labeling based autoradiography (reference value: 34 cpm); in short: as §1
Glycine max [6] = test: Genotoxicity in Glycine max (soybean) exposed to compound through spray 4 times over 2 weeks assessed as relative adduct level A4 measured per 10^9 nucleotides using HX-dG internal standard using [32P]labeling based autoradiography relative to untreated control; in short: as §1
Glycine max [7] = test: Genotoxicity in Glycine max (soybean) exposed to compound through spray 4 times over 2 weeks assessed as HX-dG adducts measured per 10^9 nucleotides using [32P]labeling based autoradiography; in short: as §1
Glycine max [8] = test: Genotoxicity in Glycine max (soybean) exposed to compound through spray 4 times over 2 weeks assessed as relative adduct level A3 measured per 10^9 nucleotides using HX-dG internal standard using [32P]labeling based autoradiography relative to untreated control; in short: as §1
Glycine max [9] = test: Genotoxicity in Glycine max (soybean) exposed to compound through spray 4 times over 2 weeks assessed as HNE-dG adducts measured per 10^9 nucleotides using [32P]labeling based autoradiography (reference value: 2 no unit); in short: as §1
Glycine max [10] = test: Genotoxicity in Glycine max (soybean) exposed to compound through spray 4 times over 2 weeks assessed as relative adduct level A4 measured per 10^9 nucleotides using [32P]labeling based autoradiography relative to untreated control; in short: as §1
Glycine max [11] = test: Genotoxicity in Glycine max (soybean) exposed to compound through spray 4 times over 2 weeks assessed as relative adduct level A1 measured per 10^9 nucleotides using [32P]labeling based autoradiography relative to untreated control; in short: as §1
Glycine max [12] = test: Genotoxicity in Glycine max (soybean) exposed to compound through spray 4 times over 2 weeks assessed as relative adduct level A2 measured per 10^9 nucleotides using HX-dG internal standard using [32P]labeling based autoradiography relative to untreated control; in short: as §1
Glycine max [13] = test: Genotoxicity in Glycine max (soybean) exposed to compound through spray 4 times over 2 weeks assessed as relative adduct level A3 measured per 10^9 nucleotides using [32P]labeling based autoradiography relative to untreated control; in short: as §1
Glycine max [14] = test: Genotoxicity in Glycine max (soybean) exposed to compound through spray 4 times over 2 weeks assessed as relative adduct level A6 measured per 10^9 nucleotides using HX-dG internal standard using [32P]labeling based autoradiography relative to untreated control; in short: as §1
Glycine max [15] = test: Genotoxicity in Glycine max (soybean) exposed to compound through spray 4 times over 2 weeks assessed as relative adduct level A2 measured per 10^9 nucleotides using [32P]labeling based autoradiography relative to untreated control; in short: as §1
Glycine max [16] = test: Genotoxicity in Glycine max (soybean) exposed to compound through spray 4 times over 2 weeks assessed as relative adduct level A6 measured per 10^9 nucleotides using [32P]labeling based autoradiography relative to untreated control; in short: as §1

Structure (SMILES)	Activity (Glycine max [1]) [cpm]	Activity (Glycine max [2]) [cpm]	Activity (Glycine max [3])	Activity (Glycine max [4]) [cpm]	Activity (Glycine max [5]) [cpm]	Activity (Glycine max [6]) [cpm]	Activity (Glycine max [7])	Activity (Glycine max [8]) [cpm]	Activity (Glycine max [9])	Activity (Glycine max [10])	Activity (Glycine max [11])	Activity (Glycine max [12]) [cpm]	Activity (Glycine max [13])	Activity (Glycine max [14]) [cpm]	Activity (Glycine max [15])	Activity (Glycine max [16])
CCOP(=S)(OCC)Oc1cc(C)nc(C(C)C)n1 [DIMPYLATE]	1823	46	7	341	1679	927	47	1377	33	18	1	2483	27	1396	49	27
CC(C)[C@H](C(=O)O[C@H](C#N)c1cccc(Oc2ccccc2)c1)c1ccc(Cl)cc1	8264	1344			3062		215	7857	60		26	2477	154		49	
